Values after ≈ are worked out from the molar mass of the structure shown. Active and inactive are the calls of the source. The rule behind the calls is not given here.
What was measured:
Lu1 = assay: Cytotoxicity against human Lu1 cells; assay type: functional; details: read-out: ED50 (the source's name)
KB = assay: Cytotoxicity against human KB cells; assay type: functional; details: read-out: ED50 (the source's name)
[1] = Cytotoxicity against human multidrug-resistant KBV1 cells in absence of vinblastine; assay type: functional; details: KB-V1, read-out: ED50 (the source's name)
[2] = Cytotoxicity against human BC1 cells; assay type: functional; details: read-out: ED50 (the source's name)
LNCaP = assay: Cytotoxicity against hormone-dependent human LNCaP cells; assay type: functional; details: read-out: ED50 (the source's name)
[3] = Cytotoxicity against human multidrug-resistant KB-V1+ cells in presence of vinblastine; assay type: functional; details: read-out: ED50 (the source's name)
ASK = assay: Cytotoxicity against human ASK cells at 20 ug/mL; assay type: functional, cell-based
Col2 = assay: Cytotoxicity against human Col2 cells; assay type: functional; details: read-out: ED50 (the source's name)
HT = assay: Cytotoxicity against human HT cells; assay type: functional; details: read-out: ED50 (the source's name)
[4] = Cytotoxicity against human U373 cells; assay type: functional, U-373MG ATCC; details: U373 MG, read-out: ED50 (the source's name)
A2780 [5] = assay: Induction of apoptosis in human p53 wild type A2780S at 7.5 uM after 24 hrs by TdT assay; assay type: functional
Method in brief: (§1)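 A2780S (p53 wild-type) and A2780R (p53 mutant) ovarian carcinoma cells were exposed for 24 h at 0–30 µM. Cells (10^6) were trypsinized and fixed in 1% methanol-free formaldehyde/PBS for 15 min on ice. They were washed twice with PBS and fixed in 80% EtOH at −20 °C for 16 h. A TdT assay (APO-Direct kit, minor modifications) then scored % apoptotic cells.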

A2780R = assay: Induction of apoptosis in human p53 mutant A2780R at 1.5 uM after 24 hrs by TdT assay
[6] = Inhibition of tubulin polymerization at 10 to 100 uM
A2780 [7] = assay: Induction of apoptosis in human p53 wild type A2780S at 15 uM after 24 hrs by TdT assay; assay type: functional; method in brief: as §1
A2780 [8] = assay: Induction of apoptosis in human p53 wild type A2780S at 30 uM after 24 hrs by TdT assay; assay type: functional; method in brief: as §1
A2780 [9] = assay: Induction of apoptosis in human p53 […] at 30 uM after 24 hrs by TdT assay; assay type: functional; details: in the assay text read “A2780R” for “A2780S”; method in brief: as §1
[10] = molecular target: T1, DNA topoisomerase 1 (Homo sapiens) (UniProt P11387); assay: Inhibition of topoisomerase 1 at 10 to 100 uM
T1 sequence (whole entry): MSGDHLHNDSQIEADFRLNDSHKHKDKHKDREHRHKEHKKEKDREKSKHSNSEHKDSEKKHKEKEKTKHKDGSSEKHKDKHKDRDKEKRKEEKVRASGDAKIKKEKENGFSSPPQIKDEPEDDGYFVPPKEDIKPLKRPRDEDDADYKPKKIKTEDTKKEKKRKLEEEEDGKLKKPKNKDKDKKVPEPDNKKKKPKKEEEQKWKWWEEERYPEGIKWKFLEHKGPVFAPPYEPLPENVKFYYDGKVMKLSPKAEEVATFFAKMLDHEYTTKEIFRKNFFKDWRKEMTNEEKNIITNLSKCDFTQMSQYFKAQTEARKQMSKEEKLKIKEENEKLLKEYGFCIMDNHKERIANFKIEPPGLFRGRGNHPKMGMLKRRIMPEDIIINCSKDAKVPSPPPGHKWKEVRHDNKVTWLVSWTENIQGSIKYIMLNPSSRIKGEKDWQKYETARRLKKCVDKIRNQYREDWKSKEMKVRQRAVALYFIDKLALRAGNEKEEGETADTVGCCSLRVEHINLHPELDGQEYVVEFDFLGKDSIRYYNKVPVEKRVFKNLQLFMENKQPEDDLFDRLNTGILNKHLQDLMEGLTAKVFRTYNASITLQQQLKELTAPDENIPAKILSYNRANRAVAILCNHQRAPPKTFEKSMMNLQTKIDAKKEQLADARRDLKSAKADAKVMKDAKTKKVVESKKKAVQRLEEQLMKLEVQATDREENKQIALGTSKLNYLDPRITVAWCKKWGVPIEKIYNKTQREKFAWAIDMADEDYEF

Nucleic Acid = assay: Binding affinity to DNA assessed as DNA intercalation; assay type: nucleic-acid assay
M109 [11] = assay: Antitumor activity against mouse M109 cells xenografted CDF1 mouse model at 24 mg/kg, ip for 5 days; assay type: functional; details: route intraperitoneal
Method in brief: (§2)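 A 2% w/v brei of M109 murine lung carcinoma was prepared in RPMI from harvested solid tumors. Female CDF1 mice (six per group) were implanted ip with 0.5 mL. Compound was given ip daily for 5 days, beginning 1 day after implantation. The endpoint was lifespan, expressed as %T/C (treated over control lifespan × 100%).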

A2780 [12] = assay: Induction of apoptosis in human p53 mutant A2780R at 7.5 uM after 24 hrs by TdT assay
A2780 [13] = assay: Induction of apoptosis in human p53 […] at 15 uM after 24 hrs by TdT assay; assay type: functional; details: in the assay text read “A2780R” for “A2780S”; method in brief: as §1
[14] = Inhibition of topoisomerase 2 at 10 to 100 uM
A2780 [15] = assay: Induction of apoptosis in human p53 mutant A2780R at 0.15 uM after 24 hrs by TdT assay
A2780 [16] = assay: Induction of apoptosis in human p53 wild type A2780S at 0.15 uM after 24 hrs by TdT assay; assay type: functional; method in brief: as §1
M109 [17] = assay: Antitumor activity against mouse M109 cells xenografted CDF1 mouse model at 8 mg/kg, ip for 5 days; assay type: functional; details: route intraperitoneal; method in brief: as §2
A2780 [18] = assay: Induction of apoptosis in human p53 wild type A2780S at 1.5 uM after 24 hrs by TdT assay; assay type: functional; method in brief: as §1
ZR-75-1 = assay: Cytotoxicity against hormone-dependent human ZR751 cells; assay type: functional; details: read-out: ED50 (the source's name)
[19] = Cytotoxicity against human Mel2 cells; assay type: functional; details: read-out: ED50 (the source's name)
A-431 = assay: Cytotoxicity against human A431 cells; assay type: functional; details: read-out: ED50 (the source's name)

SMILES	EC50 (Lu1) [µg/mL]	EC50 (KB) [µg/mL]	EC50 [1] [µg/mL]	EC50 [2] [µg/mL]	EC50 (LNCaP) [µg/mL]	EC50 [3] [µg/mL]	Activity (ASK)	EC50 (Col2) [µg/mL]	EC50 (HT) [µg/mL]	EC50 [4] [µg/mL]	EC50 (ZR-75-1) [µg/mL]	other results
C=C1C(=O)O[C@@H]2[C@@H]1C[C@@H](O)[C@H](C)[C@@](O)(C(=O)CC(C)O)[C@H]2OC(=O)C(C)CC (stereo partly drawn)	16.8 (≈ 42.2 µM)	12.7 (≈ 31.9 µM)	> 20	9 (≈ 22.6 µM)	8.1 (≈ 20.3 µM)	> 20	inactive	8.7 (≈ 21.8 µM)				
C=C[C@@](C)(O)C[C@@H](O)/C=C(\C)CC/C=C(\C)COC(C)=O	> 20	3.5 (≈ 11.8 µM)	10.9 (≈ 36.8 µM)	8.7 (≈ 29.4 µM)	> 20	> 20	inactive	6.2 (≈ 20.9 µM)	9.5 (≈ 32.1 µM)	6.3 (≈ 21.3 µM)		
C=C1C(=O)O[C@@H]2[C@@H]1C[C@@H](O)[C@H](C)[C@@](O)(C(=O)/C=C/C)[C@H]2OC(=O)C(C)CC (stereo partly drawn)	0.9 (≈ 2.37 µM)	1 (≈ 2.63 µM)	0.9 (≈ 2.37 µM)	0.8 (≈ 2.1 µM)	0.5 (≈ 1.31 µM)	1.6	inactive	1.1 (≈ 2.89 µM)				Activity (A2780 [5]): 61.31%; Activity (A2780R): 1.66%; Activity [6]: inactive; Activity (A2780 [7]): 51.67%; Activity (A2780 [8]): 78.14%; Activity (A2780 [9]): 49.25%; Activity [10]: inactive; Activity (Nucleic Acid): inactive; T/C (M109 [11]): 113%; Activity (A2780 [12]): 2.63%; Activity (A2780 [13]): 31.87%; Activity [14]: inactive; Activity (A2780 [15]): 0.77%; Activity (A2780 [16]): 1.17%; T/C (M109 [17]): 103%; Activity (A2780 [18]): 1.27%
C=C1C(=O)O[C@@H]2[C@@H]1C[C@@H](O)[C@H](C)[C@@](O)(C(=O)/C=C/C)[C@H]2OC(=O)/C(C)=C\C	1.1 (≈ 2.91 µM)	0.3 (≈ 0.793 µM)	1.2 (≈ 3.17 µM)	0.6 (≈ 1.59 µM)	0.16 (≈ 0.423 µM)	1.3	inactive	0.5 (≈ 1.32 µM)	0.3 (≈ 0.793 µM)	0.2 (≈ 0.529 µM)	0.2 (≈ 0.529 µM)	EC50 [19]: 0.5 µg/mL (≈ 1.32 µM); EC50 (A-431): 0.2 µg/mL (≈ 0.529 µM)
C=C1C(=O)O[C@@H]2[C@@H]1CC(=O)[C@H](C)[C@@](O)(C(=O)/C=C/C)[C@H]2OC(=O)C(C)CC (stereo partly drawn)	2.3 (≈ 6.08 µM)	1.1 (≈ 2.91 µM)	2 (≈ 5.29 µM)	0.5 (≈ 1.32 µM)	0.4 (≈ 1.06 µM)	1.1	inactive	1.2 (≈ 3.17 µM)				
C=C1C(=O)O[C@@H]2[C@@H]1CC[C@H](C)[C@@](O)(C(=O)/C=C/C)[C@H]2OC(=O)/C(C)=C\C	0.4 (≈ 1.1 µM)	0.4 (≈ 1.1 µM)	1.6 (≈ 4.41 µM)	0.8 (≈ 2.21 µM)	1 (≈ 2.76 µM)	0.3	inactive	0.9 (≈ 2.48 µM)	0.4 (≈ 1.1 µM)	0.2 (≈ 0.552 µM)	1.4 (≈ 3.86 µM)	
C=C1C(=O)O[C@@H]2[C@@H]1[C@H]1O[C@H]1[C@H](C)[C@@](O)(C(=O)/C=C/C)[C@H]2OC(=O)/C(C)=C\C	0.5 (≈ 1.33 µM)	0.3 (≈ 0.797 µM)	0.2 (≈ 0.531 µM)	0.3 (≈ 0.797 µM)		0.9	inactive	0.8 (≈ 2.13 µM)	0.16 (≈ 0.425 µM)	0.2 (≈ 0.531 µM)		
C=C1C(=O)O[C@@H]2[C@@H]1[C@@H](O)C[C@H](C)[C@@](O)(C(=O)/C=C/C)[C@H]2OC(=O)/C(C)=C\C	2.3 (≈ 6.08 µM)	1.4 (≈ 3.7 µM)	3 (≈ 7.93 µM)	4.2 (≈ 11.1 µM)	0.4 (≈ 1.06 µM)	1.7	inactive	5.7 (≈ 15.1 µM)			1.4 (≈ 3.7 µM)	
COc1c(O)cc2oc(-c3ccc(O)cc3)cc(=O)c2c1O [HISPIDULIN]	> 20	18.8 (≈ 62.6 µM)	8.7 (≈ 29 µM)	> 20	7.1 (≈ 23.6 µM)	1.3	inactive	> 20	10.1 (≈ 33.6 µM)	8.8 (≈ 29.3 µM)	1.2 (≈ 4 µM)	EC50 [19]: 14.6 µg/mL (≈ 48.6 µM); EC50 (A-431): 1.2 µg/mL (≈ 4 µM)
C=C1C(=O)O[C@@H]2[C@@H]1CC(=O)[C@H](C)[C@@](O)(C(=O)CC(C)OC)[C@H]2OC(=O)C(C)CC (stereo partly drawn)	4.4 (≈ 10.7 µM)	6.6 (≈ 16.1 µM)	4 (≈ 9.75 µM)	1.2 (≈ 2.92 µM)	0.5 (≈ 1.22 µM)	5	inactive	3.1 (≈ 7.55 µM)				

Reference: ChEMBL document CHEMBL1158683, “Cytotoxic sesquiterpenoids from Ratibida columnifera” (1999)
